Measurements: article PMC9671271 (ACS infectious diseases, 2022)

Legend:
C. albicans cells [1] = conditions: acid form of ZQ; stated as known, no reference given; cited from earlier work
[2] = Circular dichroism titration for Zn-induced dimerization/aggregation; format: physicochemical; conditions: CD, 0-50 μM Hist-5 with 250 μM ZnCl2, PPB (198 nm) or 98% TFE (222 nm), 25 °C; ellipticity linear up to 50 μM
C. albicans cells [3] = experiment: Propidium iodide membrane permeability assay, confocal microscopy, yeast form; format: cell-based, Candida albicans SC5314; conditions: for membrane disruption (PI leakage): 12.5 μM Hist-5, 7.5 μM PI, 5 min, RT, PPB
C. albicans = experiment: Two-dimensional broth microdilution checkerboard assay; format: cell-based, Candida albicans SC5314
C. albicans hyphae = experiment: Propidium iodide membrane permeability assay, hyphal form; format: cell-based, Candida albicans SC5314
Outline: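 Colony from YPD agar (30 °C, 24 h) grown 24 h in SD+ at 30 °C, 200 rpm, then diluted to OD600 0.1 in SD+ with 12.5 mM N-acetylglucosamine and grown 24 h at 37 °C, 200 rpm. Cells pelleted and resuspended in PPB pH 7.4, then given 12.5 μM test peptide, 7.5 μM PI, ± ZnCl2 (0.5, 1, 2 eq). Confocal imaging at 5 min, RT; PI excitation 488 nm, emission 600–700 nm.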

## Cc1ccc(S(=O)(=O)Nc2cc(OCC(=O)O)cc3ccc(C)nc23)cc1 [ZQ, 2-methyl-8-(toluene-p-sulfonamido)-6-quinolyloxyacetic acid]
C. albicans cells [1]
  membrane permeability: poor membrane permeability

## DSHAKRHHGYKRKFHEKHHSHRGY [Hist-5, Histatin-5]
[2]
  Zn-induced peptide dimerization/aggregation: dimerization/aggregation is not occurring
C. albicans cells [3]; no added Zn^2+
  membrane disruption (PI leakage): allows leakage of PI into the cytosol
C. albicans cells [3]; one or more molar equivalents of Zn^2+
  membrane disruption (PI leakage): did not cause dye leakage
C. albicans cells [3]; submolar equivalents of Zn^2+
  membrane disruption (PI leakage): internalization of PI
C. albicans; Zn^2+ concentration surpassing the Hist-5 concentration (Figure S9)
  effect of Zn^2+ on fungicidal activity: switched from promoting Hist-5 fungicidal activity to inhibiting it
C. albicans; sub-inhibitory concentrations of Hist-5, strongest at 1:2 Zn^2+ to peptide (Figure S9)
  effect of Zn^2+ supplementation on peptide activity: increase in peptide activity
C. albicans hyphae; 12.5 μM Hist-5, 7.5 μM PI, with Zn^2+ supplementation
  membrane activity on hyphae (PI leakage): protective effect against Hist-5-induced membrane disruption
C. albicans hyphae; 12.5 μM Hist-5 alone, 7.5 μM PI, 5 min, RT, PPB
  membrane activity on hyphae (PI leakage): able to permeabilize the cell membrane

## O=C(O)CN(CCN(CC(=O)O)CC(=O)O)CC(=O)O [EDTA, ethylenediaminetetraacetic acid]
C. albicans cells [3]; cells treated with EDTA and PI only, no peptide (Figure S14)
  PI uptake into the cytosol: not observed
